Source: ChEMBL document CHEMBL4052722, “Virtual screening, synthesis and biological evaluation of DNA intercalating antiviral agents” (Bioorg Med Chem Lett, 2017)
The source made the active and inactive calls. The calls are words filed in the database; no cut-off is given here.

How the values were obtained:
[1] = Cytotoxicity against African green monkey CV1 cells assessed as cell viability at 0.1 to 100 uM preincubated for 4 hrs measured after 24 hrs by MTT assay relative to control; type: cell-based, CV-1; details: chlorocebus aethiops, read-out: Activity
Method in brief: (§1)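 CV-1 cells were exposed to test samples at 0.1, 10 and 100 μM. Viability was read by MTT assay.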

[2] = Cytotoxicity against African green monkey CV1 cells assessed as reduction in cell viability preincubated for 4 hrs measured after 24 hrs by MTT assay relative to control; type: cell-based, CV-1; details: chlorocebus aethiops; method in brief: as §1
[3] = Cytotoxicity against African green monkey CV1 cells assessed as viable cells at 1 uM after 110 hrs by real-time cell analysis relative to control; type: cell-based, CV-1; details: chlorocebus aethiops, read-out: Activity
Method in brief: (§2)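 CV-1 cell viability was monitored in real time on an xCelligence Real-Time Cell Analyzer. This ran in parallel with the plaque-forming assay, in which cells were pre-incubated with the compounds for 4 h before infection.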

[4] = Cytotoxicity against African green monkey CV1 cells assessed as viable cells at 10 uM after 110 hrs by real-time cell analysis relative to control; type: cell-based, CV-1; details: chlorocebus aethiops, read-out: Activity; method in brief: as §2
[5] = Cytotoxicity against African green monkey CV1 cells assessed as viable cells at 30 uM after 110 hrs by real-time cells analysis relative to control; type: cell-based, CV-1; details: chlorocebus aethiops, read-out: Activity; method in brief: as §2
[6] = Selectivity index, ratio of CC50 for African green monkey CV1 cells to IC50 for Vaccinia virus LIVP harboring GFP infected in African green monkey CV1 cells; type: toxicity; details: read-out: Ratio CC50/IC50
[7] = test system: L929; test: Induction of IFN-alpha activity in mouse L929 cells infected with Encephalomyocarditis virus at 10 uM preincubated with cells for overnight followed by viral infection by optical microscopic analysis; type: functional, cell-based
[8] = organism: Bos taurus; test: Displacement of ethidium bromide from calf thymus DNA by fluorescence binding assay
[9] = test system: Vesicular stomatitis virus; test: Antiviral activity against Vesicular stomatitis virus at 0.2 to 620 uM after 24 hrs post infection relative to control; type: functional
[10] = Cytotoxicity against African green monkey CV1 cells assessed as viable cells at 50 uM after 110 hrs by real-time cell analysis relative to control; type: cell-based, CV-1; details: chlorocebus aethiops, read-out: Activity; method in brief: as §2
[11] = Cytotoxicity against African green monkey CV1 cells assessed as viable cells at 5 uM after 110 hrs by real-time cell analysis relative to control; type: cell-based, CV-1; details: chlorocebus aethiops, read-out: Activity; method in brief: as §2

Row | Structure (SMILES) | viability at 24 h, up to 100 µM [1] [%] | CC50 at 24 h [2] [µM] | viability at 110 h, 1 µM [3] [%] | viability at 110 h, 10 µM [4] [%] | viability at 110 h, 30 µM [5] [%] | selectivity ratio [6] | Activity [7] | log Ka [8] | Activity [9] [%] | viability at 110 h, 50 µM [10] [%] | viability at 110 h, 5 µM [11] [%]
1 | c1ccc2nc3c(nc2c1)c1ccccc1n3CCNCCCN1CCOCC1 | 79 | 50 to 81 | 107 | 110 | 75 | 4 | inactive | 6.72 | 52 | – | –
2 | COc1ccc2c(c1)c1nc3ccccc3nc1n2CCN1CCCCC1 | 79 | 100 to 170 | 108 | 96.9 | – | 34 | inactive | – | – | 75.6 | –
3 | CN(C)CCCNC(=O)Cn1c2ccccc2c2nc3ccccc3nc21 | 84 | 100 to 500 | 104 | 131 | – | 50 | inactive | 5.2 | 50 | 90 | –
4 | CCN(CC)CCCNCCn1c2ccccc2c2nc3ccccc3nc21 | 74 | 30 to 50 | 97.1 | 125 | – | – | – | 6.87 | 53 | 17.2 | 125
5 | CN(C)CCCNCCn1c2ccccc2c2nc3ccccc3nc21 | 88 | 50 to 92 | 114 | 110 | 75 | 4 | inactive | 6.76 | 69 | – | –
